Source: ChEMBL document CHEMBL2073777, “Characterization of ochratoxin A transport by human organic anion transporters” (Life Sci, 2001)

How the values were obtained:
Format in all cases: functional, cell-based
[1] = target: T1, Organic anion transporter 3 (Homo sapiens, UniProt Q8TCC7); experiment: TP_TRANSPORTER: inhibition of Ochratoxin A uptake (OTA: 1 uM, Aspartame: 200 uM) in OAT3-expressing S2 cells; details: s2, 200 µM
T1 sequence (Q8TCC7 whole entry): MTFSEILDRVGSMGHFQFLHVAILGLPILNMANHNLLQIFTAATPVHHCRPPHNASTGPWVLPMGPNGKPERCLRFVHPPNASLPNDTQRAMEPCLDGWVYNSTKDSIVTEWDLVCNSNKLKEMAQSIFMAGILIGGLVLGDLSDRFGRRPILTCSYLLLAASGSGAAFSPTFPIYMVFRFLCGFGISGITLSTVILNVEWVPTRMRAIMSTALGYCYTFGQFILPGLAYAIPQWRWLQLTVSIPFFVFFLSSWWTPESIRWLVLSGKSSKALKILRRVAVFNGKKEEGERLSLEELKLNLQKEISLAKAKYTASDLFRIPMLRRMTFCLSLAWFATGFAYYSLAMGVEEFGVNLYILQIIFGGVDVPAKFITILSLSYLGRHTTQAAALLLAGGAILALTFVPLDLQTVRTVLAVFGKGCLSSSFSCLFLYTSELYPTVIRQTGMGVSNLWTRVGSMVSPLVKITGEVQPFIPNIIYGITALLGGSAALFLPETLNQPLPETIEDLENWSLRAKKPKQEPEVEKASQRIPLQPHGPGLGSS
Outline: (§1)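 Mouse proximal tubule second-segment (S2) cells stably expressing human OAT1 or OAT3. Uptake of [³H]-labelled ochratoxin A was measured with and without added OAT substrates as inhibitors.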

[2] = target: T2, Solute carrier family 22 member 6 (Homo sapiens, UniProt Q4U2R8); experiment: TP_TRANSPORTER: inhibition of Ochratoxin A uptake (OTA: 1 uM, Aspartame: 200 uM) in OAT1-expressing S2 cells; details: s2, 200 µM; outline: as §1
T2 sequence (Q4U2R8 whole entry): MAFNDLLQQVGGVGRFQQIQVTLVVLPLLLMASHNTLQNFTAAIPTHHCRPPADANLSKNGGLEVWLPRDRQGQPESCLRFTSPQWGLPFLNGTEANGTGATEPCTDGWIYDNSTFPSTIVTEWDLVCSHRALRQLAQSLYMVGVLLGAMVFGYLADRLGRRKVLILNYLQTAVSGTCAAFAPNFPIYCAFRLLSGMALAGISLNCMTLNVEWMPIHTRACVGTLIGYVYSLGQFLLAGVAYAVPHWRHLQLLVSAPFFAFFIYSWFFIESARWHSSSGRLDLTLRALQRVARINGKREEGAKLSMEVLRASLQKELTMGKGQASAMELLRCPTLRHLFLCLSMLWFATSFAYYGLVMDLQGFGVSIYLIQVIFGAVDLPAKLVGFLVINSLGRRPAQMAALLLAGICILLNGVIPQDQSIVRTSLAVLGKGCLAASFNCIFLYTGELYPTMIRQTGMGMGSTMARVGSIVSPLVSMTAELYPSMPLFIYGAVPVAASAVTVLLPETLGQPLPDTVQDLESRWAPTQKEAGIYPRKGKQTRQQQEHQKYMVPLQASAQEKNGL

[3] = target: T3, OAT3 (Organic anion transporter 3) (Homo sapiens, UniProt Q8TCC7); experiment: TP_TRANSPORTER: uptake in OAT3-expressing S2 cells; details: mouse, S2 cells that express OAT3
T3 sequence (Q8TCC7 whole entry): T1 sequence (Q8TCC7 whole entry)
Outline: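 S2 proximal tubule cells from mice stably expressing human OAT3. [³H]-ochratoxin A uptake was followed over time and concentration, and the apparent Km was taken from the saturable uptake.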

[4] = target: T1, Organic anion transporter 3; experiment: TP_TRANSPORTER: inhibition of Ochratoxin A uptake in OAT3-expressing S2 cells
[5] = target: T1, Organic anion transporter 3; experiment: TP_TRANSPORTER: inhibition of Ochratoxin A uptake (OTA: 1 uM, Indomethacin: 200 uM) in OAT3-expressing S2 cells; details: mouse, s2, 200 µM; outline: as §1
[6] = target: T2, Solute carrier family 22 member 6; experiment: TP_TRANSPORTER: inhibition of Ochratoxin A uptake (OTA: 1 uM, Indomethacin: 200 uM) in OAT1-expressing S2 cells; details: mouse, s2, 200 µM; outline: as §1
[7] = target: T1, Organic anion transporter 3; experiment: TP_TRANSPORTER: inhibition of Ochratoxin A uptake (OTA: 1 uM, PCG: 200 uM) in OAT3-expressing S2 cells; details: mouse, s2, 200 µM; outline: as §1

`COC(=O)[C@H](Cc1ccccc1)NC(=O)[C@@H](N)CC(=O)O` was tested, and the Activity [1] was “is not an inhibitor [-]” and the Activity [2] was “is not an inhibitor [-]”.
For `C[C@@H]1Cc2c(Cl)cc(C(=O)N[C@@H](Cc3ccccc3)C(=O)O)c(O)c2C(=O)O1` [3R14S-OCHRATOXIN A], the Km [3] was 0.75 µM.
In the case of `CC1=C2C(=CO[C@H](C)[C@H]2C)C(O)=C(C(=O)O)C1=O` [CITRININ], the Ki [4] is reported as 15.4 µM.
For `COc1ccc2c(c1)c(CC(=O)O)c(C)n2C(=O)c1ccc(Cl)cc1` [INDOMETHACIN], the Activity [5] was “inhibitor [(at a rough estimate) 15 % of control]” and the Activity [6] was “inhibitor [(at a rough estimate) 25 % of control]”.
For `CCCCCCCC(=O)O` [OCTANOIC ACID], the Ki [4] was 8.6 µM.
For `CC1(C)S[C@@H]2[C@H](NC(=O)Cc3ccccc3)C(=O)N2[C@H]1C(=O)O` [PENICILLIN G], the Activity [7] was “inhibitor [(at a rough estimate) 35 % of control]”.
Work on `CN1C(C(=O)Nc2ccccn2)=C(O)c2ccccc2S1(=O)=O` [PIROXICAM] yielded a Ki [4] of 4.88 µM.
